Common to all, as to type: functional
Assay [1] relates to Mycobacterium tuberculosis. The assay can be described thus: Antitubercular activity against multidrug-resistant Mycobacterium tuberculosis CIBIN/UMF15:99 isolate by microplate Alamar blue assay. The essentials:
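Modified microplate Alamar Blue assay. H37Rv ATCC 27294 is susceptible to streptomycin, isoniazid, rifampin, ethambutol and pyrazinamide. Clinical isolate CIBIN/UMF15:99 is resistant to the same five drugs. Test stocks were 2 mg/mL in 20% DMSO in Middlebrook 7H9 broth, filter-sterilized. Final concentrations ran from 100 to 0.78 µg/mL. Read-out was MIC, at least in triplicate.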

Assay [2] deals with Mycobacterium tuberculosis. The assay is described as follows: Antitubercular activity against multidrug-resistant Mycobacterium tuberculosis CIBIN/UMF15:99 isolate by microplate Alamar blue assay relative to streptomycin.
For assay [3], the system named is Mycobacterium tuberculosis. The assay can be described thus: Antitubercular activity against multidrug-resistant Mycobacterium tuberculosis CIBIN/UMF15:99 isolate by microplate Alamar blue assay relative to rifampin. (In general: Alamar Blue is a resazurin reagent that responds to reducing activity.)

In brackets after ≈: the same amount, converted by molar mass. Some results are limits rather than exact numbers.

For orientation: MIC means the lowest concentration that inhibits growth of the organism. A high value points to weaker potency. As to `CC[C@@H](CO)NCCN[C@@H](CC)CO` [ETHAMBUTOL], the MIC in assay [1] turned out to be 8 µg/mL (≈ 39.2 µM). Same read-out and setting: the same measure for `NNC(=O)c1ccncc1` [ISONIAZID]: 3.1 µg/mL (≈ 22.6 µM). Molecule `CC(C)=CCC[C@H](C)[C@@H]1CC[C@@H](C)c2c(O)cc(C)cc21` [LEUBETHANOL] gave an MIC in assay [1] of 6.3 µg/mL (≈ 22 µM). Moreover, the Ratio in assay [2] and in assay [3] was 16 each time. Take `CO[C@H]1/C=C/O[C@@]2(C)Oc3c(C)c(O)c4c(O)c(c(/C=N/N5CCN(C)CC5)c(O)c4c3C2=O)NC(=O)/C(C)=C\C=C\[C@H](C)[C@H](O)[C@@H](C)[C@@H](O)[C@@H](C)[C@H](OC(C)=O)[C@@H]1C` [RIFAMPIN]: the MIC in assay [1] was greater than 100 µg/mL. Regarding `CN[C@@H]1[C@H](O[C@H]2[C@H](O[C@H]3[C@H](O)[C@@H](O)[C@H](N=C(N)N)[C@@H](O)[C@@H]3N=C(N)N)O[C@@H](C)[C@]2(O)C=O)O[C@@H](CO)[C@H](O)[C@H]1O` [STREPTOMYCIN], in assay [1], the MIC was greater than 100 µg/mL.

For the origin of these results see ChEMBL document CHEMBL1821701, “Stereochemical analysis of leubethanol, an anti-TB-active serrulatane, from Leucophyllum frutescens” (2011).
